Reference: ChEMBL document CHEMBL1129936, “Water soluble furoxan derivatives as NO prodrugs” (J Med Chem, 1997)

Legend:
[1] = organism: Rattus norvegicus; test: Relaxation of endothelium […] strips of rat aorta precontracted with noradrenaline; format: functional
Summary of the method: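 Rat aortic strips in Krebs solution at 37 °C, gassed 95% O2-5% CO2 (pH 7.4), equilibrated 1 h, then contracted with noradrenaline 1 µM (submaximal). Cumulative concentration-response curves for relaxation gave EC50.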

[2] = Nitric oxide released from prodrug in the presence of cysteine
Summary of the method: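 Compound at 10^-4 M final was incubated 1 h at 37 °C, pH 7.4, with a 50-fold molar excess of cysteine (1:50). Nitrite was read by the Griess reaction at 540 nm after 10 min at room temperature against nitrite standards (10-80 nmol/mL). Given as percent NO2- (mol/mol) ± SEM.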

[3] = organism: Rattus norvegicus; test: Relaxation of endothelium […] strips of rat aorta precontracted with noradrenaline in presence of 10 uM HbO2; format: functional
Summary of the method: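 Rat aortic strips in Krebs at 37 °C (95% O2-5% CO2, pH 7.4), precontracted with 1 µM noradrenaline and exposed to oxyhemoglobin 10 µM for at least 10 min before the vasodilator was added. Oxyhemoglobin came from bovine hemoglobin reduced with excess sodium dithionite at 4 °C. Relaxation concentration-response curves gave EC50.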

[4] = Nitric oxide released from prodrug in the absence of cysteine
Summary of the method: (§1)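 Compound at 10^-4 M final in pH 7.4 buffered water, no thiol, held at 37 °C for 1 h or 24 h. Nitrite was measured by Griess reagent: 10 min at room temperature, absorbance at 540 nm, sodium nitrite standards 10-80 nmol/mL. Reported as percent NO2- (mol/mol) ± SEM.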

[5] = Nitric oxide releasing capability in the absence of cysteine after 24 hr; summary of the method: as §1

| Molecule | EC50 ([1]; Rattus norvegicus, Aorta) [nM] | % NO2- [2] [M/M] | EC50 ([3]; Rattus norvegicus, Aorta) [nM] | % NO2- [4] [M/M] | % NO2- [5] [M/M] | EC50 [1] [nM] | EC50 [3] [nM] |
| --- | --- | --- | --- | --- | --- | --- | --- |
| NCCSc1no[n+]([O-])c1-c1ccccc1 | 15200 | 2.8 | 78000 | 0 | – | – | – |
| CN(C)CCOc1no[n+]([O-])c1-c1ccccc1 | 7350 | 3.9 | 68000 | 0 | – | – | – |
| CN(C)CCCOc1no[n+]([O-])c1-c1ccccc1 | 14300 | 3.9 | 124000 | 0 | – | – | – |
| CN(C)CCSc1no[n+]([O-])c1-c1ccccc1 | 48100 | 2.9 | 124000 | 0 | – | – | – |
| SODIUM NITROPRUSSIDE [listing 1 of 2 here] | – | – | – | – | – | 21.5 | 48.1 |
| SODIUM NITROPRUSSIDE [listing 2 of 2 here] | – | 58 | – | 1.5 | – | – | – |
| O=[N+]([O-])OCC(CO[N+](=O)[O-])O[N+](=O)[O-] [NITROGLYCERIN] | 22.4 | 45 | – | 0 | – | – | – |
| NCCSc1c(-c2ccccc2)no[n+]1[O-] | 3480 | 37.9 | 15000 | 4.5 | 56 | – | – |

The remaining molecules from weak to strong by EC50 ([1]; Rattus norvegicus, Aorta), led by results:

| EC50 ([1]; Rattus norvegicus, Aorta) [nM] | % NO2- [2] [M/M] | EC50 ([3]; Rattus norvegicus, Aorta) [nM] | % NO2- [4] [M/M] | % NO2- [5] [M/M] | EC50 [1] [nM] | EC50 [3] [nM] | Molecule |
| --- | --- | --- | --- | --- | --- | --- | --- |
| 1550 | 35 | 11500 | 0 | – | – | – | CN(C)CCSc1c(-c2ccccc2)no[n+]1[O-] |
| 1230 | 62.9 | 2220 | 6.3 | 97 | – | – | CN(C)CCOc1c(-c2ccccc2)no[n+]1[O-] |
| 1030 | 91.1 | 3630 | 0 | – | – | – | CN(C)CCCOc1c(-c2ccccc2)no[n+]1[O-] |
| 101 | 8.8 | 430 | 0 | – | – | – | CN(C)CCS(=O)(=O)c1no[n+]([O-])c1-c1ccccc1 |
| 82.6 | 36.3 | 1010 | 0 | 33 | – | – | CN(C)CCS(=O)(=O)c1c(-c2ccccc2)no[n+]1[O-] |
| 55.7 | 58.5 | 330 | 95.3 | 100 | – | – | CN(C)CCSc1c(S(=O)(=O)c2ccccc2)no[n+]1[O-] |
| 52 | 27.9 | 350 | 0 | – | – | – | CN(C)CCSc1no[n+]([O-])c1S(=O)(=O)c1ccccc1 |
| 30 | 20.2 | 130 | 0 | – | – | – | CN(C)CCCOc1no[n+]([O-])c1S(=O)(=O)c1ccccc1 |
| 13 | 19.7 | 46 | 0 | – | – | – | NCCOc1no[n+]([O-])c1S(=O)(=O)c1ccccc1 |
| 4.1 | 58.9 | 48 | 0 | – | – | – | CN(C)CCOc1no[n+]([O-])c1S(=O)(=O)c1ccccc1 |
